The source made the active and inactive calls. The rule behind the calls is not given here.
Columns and labels:
[1] = tested on: HT-29; assay: Antiproliferative activity against human HT-29 cells assessed as growth inhibition after 72 hrs by MTT assay; assay type: functional; conditions: HT-29, 72 h
In short: (§1)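 ATCC-sourced cells seeded at 4000 per well and left 12 h, then medium exchanged for fresh medium carrying graded compound concentrations for 72 h. MTT (5 mg/mL, 10 µl) added for 3 h, formazan dissolved in DMSO, absorbance read at 540 nm. GI50 taken from dose-response curve; mean ± SEM of three independent experiments.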

[2] = tested on: MDA-MB-231; assay: Antiproliferative activity against human MDA-MB-231 cells assessed as growth inhibition after 72 hrs by MTT assay; assay type: functional; conditions: MDA-MB-231, 72 h; in short: as §1
[3] = tested on: K562; assay: Antiproliferative activity against human K562 cells assessed as growth inhibition after 72 hrs by MTT assay; assay type: functional; conditions: K562, 72 h; in short: as §1
[4] = target: T1, DNA topoisomerase (Bos taurus) (UniProt A0JN73); assay: Inhibition of calf thymus Topoisomerase 1-mediated relaxation of supercoiled pBR322 DNA at 100 uM after 30 mins by gel electrophoresis
T1 sequence (whole entry): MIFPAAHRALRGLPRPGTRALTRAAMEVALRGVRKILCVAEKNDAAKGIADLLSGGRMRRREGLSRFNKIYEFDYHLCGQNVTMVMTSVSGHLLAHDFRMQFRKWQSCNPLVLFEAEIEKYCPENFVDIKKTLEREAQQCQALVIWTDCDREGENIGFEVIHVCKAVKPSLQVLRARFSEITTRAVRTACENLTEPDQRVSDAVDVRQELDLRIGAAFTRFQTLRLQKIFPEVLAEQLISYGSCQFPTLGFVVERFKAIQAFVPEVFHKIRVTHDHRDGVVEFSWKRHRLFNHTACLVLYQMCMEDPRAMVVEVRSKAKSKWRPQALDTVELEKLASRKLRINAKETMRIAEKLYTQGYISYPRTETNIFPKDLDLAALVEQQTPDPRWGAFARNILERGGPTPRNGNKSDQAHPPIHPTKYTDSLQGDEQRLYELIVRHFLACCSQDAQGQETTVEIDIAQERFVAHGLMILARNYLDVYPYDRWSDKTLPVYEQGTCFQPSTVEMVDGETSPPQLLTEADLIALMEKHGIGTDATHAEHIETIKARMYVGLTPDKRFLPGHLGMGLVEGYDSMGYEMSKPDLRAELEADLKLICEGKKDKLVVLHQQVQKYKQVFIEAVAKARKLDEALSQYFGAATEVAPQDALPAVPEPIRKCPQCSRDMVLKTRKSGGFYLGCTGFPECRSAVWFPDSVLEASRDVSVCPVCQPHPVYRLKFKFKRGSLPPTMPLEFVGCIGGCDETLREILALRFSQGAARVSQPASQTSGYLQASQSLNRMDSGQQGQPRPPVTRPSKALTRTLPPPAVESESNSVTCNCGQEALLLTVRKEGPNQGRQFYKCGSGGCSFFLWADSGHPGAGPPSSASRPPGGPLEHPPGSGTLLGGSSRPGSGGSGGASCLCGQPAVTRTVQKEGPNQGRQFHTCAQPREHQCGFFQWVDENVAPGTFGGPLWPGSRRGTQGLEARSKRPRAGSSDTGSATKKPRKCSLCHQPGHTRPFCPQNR
In short: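 Supercoiled pBR322 DNA incubated with 1 unit calf thymus topoisomerase I, with or without compound at 100 µM, 30 min at 37 °C. Stopped with 10% SDS, run on 1% agarose gel, stained 15 min with DNA gel stain and imaged under UV. Controls without enzyme included.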

[5] = tested on: HepG2; assay: Antiproliferative activity against human HepG2 cells assessed as growth inhibition after 72 hrs by MTT assay; assay type: functional; conditions: HepG2, 72 h; in short: as §1

COc1cc(-c2c3c4cc(OC)c(O)cc4oc(=O)c3n3ccc4c(CN5CCOCC5)c(O)c(OC)cc4c23)ccc1O
GI50 [1]: 13 µM | GI50 [2]: 19.9 µM | GI50 [3]: 2.84 µM | inhibition [4]: Active | GI50 [5]: 4.47 µM

COc1cc(-c2c3c4cc(OC)c(O)cc4oc(=O)c3n3ccc4cc(O)c(OC)cc4c23)ccc1O [LAMELLARIN D]
GI50 [1]: 4.47 µM | GI50 [2]: 0.32 µM | GI50 [3]: 0.08 µM | inhibition [4]: Active | GI50 [5]: 0.09 µM

CCCN(CCC)Cc1c(O)c(OC)cc2c1oc(=O)c1c2c(-c2ccc(O)c(OC)c2)c2c3cc(OC)c(O)cc3ccn21
GI50 [1]: 2.92 µM | GI50 [2]: 9.75 µM | GI50 [3]: 2.37 µM | inhibition [4]: Active | GI50 [5]: 6.83 µM

COc1cc(-c2c3c4cc(OC)c(O)c(CN5CCCCC5)c4oc(=O)c3n3ccc4cc(O)c(OC)cc4c23)ccc1O
GI50 [1]: 2.5 µM | GI50 [2]: 7.25 µM | GI50 [3]: 1.95 µM | inhibition [4]: Active | GI50 [5]: 6.99 µM

COc1cc(-c2c3c4cc(OC)c(O)cc4oc(=O)c3n3ccc4c(CN(C)C)c(O)c(OC)cc4c23)ccc1O
GI50 [1]: 15 µM | GI50 [2]: 13.1 µM | GI50 [3]: 1.34 µM | inhibition [4]: Active | GI50 [5]: 6.37 µM

CCCN(CCC)Cc1c(O)c(OC)cc2c1oc(=O)c1c2c(-c2ccc(O)c(OC)c2)c2c3cc(OC)c(O)c(CN(C)C)c3ccn21
GI50 [1]: 2.83 µM | GI50 [2]: 6.15 µM | GI50 [3]: 7.16 µM | inhibition [4]: Active | GI50 [5]: 15.8 µM

COc1cc(-c2c3c4cc(OC)c(O)cc4oc(=O)c3n3ccc4c(CN5CCCCC5)c(O)c(OC)cc4c23)ccc1O
GI50 [1]: 18.3 µM | GI50 [2]: 33.1 µM | GI50 [3]: 9.94 µM | inhibition [4]: Active | GI50 [5]: 21.3 µM

COc1cc(-c2c3n(c4c(=O)oc5cc(O)c(OC)cc5c24)CCc2cc(O)c(OC)cc2-3)ccc1O
GI50 [1]: 40.8 µM | GI50 [2]: 17.9 µM | GI50 [3]: 1.61 µM | inhibition [4]: inactive | GI50 [5]: 2.14 µM

COc1cc(-c2c3c4cc(OC)c(O)c(CN(C)C)c4oc(=O)c3n3ccc4c(CN(C)C)c(O)c(OC)cc4c23)ccc1O
GI50 [1]: 5.68 µM | GI50 [2]: 9.89 µM | GI50 [3]: 9.62 µM | inhibition [4]: Active | GI50 [5]: > 50 µM

CCN(CC)Cc1c(O)c(OC)cc2c1oc(=O)c1c2c(-c2ccc(O)c(OC)c2)c2c3cc(OC)c(O)cc3ccn21
GI50 [1]: 2.52 µM | GI50 [2]: 5.78 µM | GI50 [3]: 1.04 µM | inhibition [4]: Active | GI50 [5]: 5.04 µM

COc1cc2c(cc1O)oc(=O)c1c2c(-c2cc(CN(C)C)c(O)c(OC)c2)c2c3cc(OC)c(O)cc3ccn21
GI50 [1]: 6.41 µM | GI50 [2]: 3.98 µM | GI50 [3]: 1.85 µM | inhibition [4]: inactive | GI50 [5]: 30.1 µM

COc1cc(-c2c3c4cc(OC)c(O)c(CN5CCOCC5)c4oc(=O)c3n3ccc4cc(O)c(OC)cc4c23)ccc1O
GI50 [1]: 2.64 µM | GI50 [2]: 4.87 µM | GI50 [3]: 2.25 µM | inhibition [4]: Active | GI50 [5]: 3.69 µM

COc1cc(-c2c3c4cc(OC)c(O)c(CN(C)C)c4oc(=O)c3n3ccc4cc(O)c(OC)cc4c23)ccc1O
GI50 [1]: 5.46 µM | GI50 [2]: 3.3 µM | GI50 [3]: 0.43 µM | inhibition [4]: inactive | GI50 [5]: 2.63 µM
